Assay results reported in ChEMBL document CHEMBL1122149, “Beta-carbolines: synthesis and neurochemical and pharmacological actions on brain benzodiazepine receptors” (J Med Chem, 1982).

Molecular target: T1, GABA-A receptor; anion channel (Rattus norvegicus) (UniProt O09028+P15431+P18506+P18508+P19969+P20236+P23574+P23576+P28471+P28473+P30191+P62813+P63079+P63138+Q91ZM7+Q9ES14)
Test: Hill coefficient for inhibition of ~2 nM [3H]diazepam binding to GABA-A benzodiazepine receptor of rat cerebral cortical membrane
Method in brief: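 Rat cerebral cortex tissue was homogenized in 100 volumes of 50 mM Tris-HCl pH 7.4 and washed three times by centrifugation at 20000g. […] Hill coefficients came from least mean squares regression of the inhibition curves.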

| Structure (SMILES) | Hill coefficient |
| --- | --- |
| O=C(O)c1cc2c3ccccc3nc-2c[nH]1 | 0.72 |
| COC(=O)c1cc2c(cn1)[nH]c1ccccc12 [BETA-CCM] | 0.7 |
| CC(=O)c1cc2c3ccccc3nc-2c[nH]1 | 0.73 |
| O=Cc1cc2c3ccccc3nc-2c[nH]1 | 0.93 |
| OCc1cc2c3ccccc3nc-2c[nH]1 | 0.93 |

Molecular target: GABA-A receptor; anion channel
Test: In vitro inhibition of [3H]diazepam binding to benzodiazepine receptor in rat cerebral cortical membrane
Assay type: cell membranes

| Structure (SMILES) | Ki [µM] |
| --- | --- |
| COC(=O)c1cc2c3ccccc3n(C)c2cn1 | > 50 |
| COC(=O)C1CC2=C(C(c3ccccc3)N1)N(C)c1ccccc1C2 (configuration not stated) | > 100 |
| Oc1cc2c(cc1O)CNCC2 | > 100 |
| CCC1NC(C(=O)OC)Cc2c1[nH]c1ccccc21 (configuration not stated) | > 100 |
| COC(=O)C(Cc1c[nH]c2ccccc12)N(C)C (configuration not stated) | > 100 |
| O=C(O)c1cc2c3ccccc3nc-2c[nH]1 | 24 |
| O=C(O)C1Cc2c([nH]c3ccccc23)C(c2ccccc2)N1 (configuration not stated) | 6.11 |
| COC(=O)c1cc2c(cn1)[nH]c1ccccc12 [BETA-CCM] | 0.00105 |
| COC(=O)C1Cc2ccccc2CN1 (configuration not stated) | > 100 |
| CC(=O)c1cc2c3ccccc3nc-2c[nH]1 | 0.058 |
| Cc1nccc2c1[nH]c1ccccc12 [HARMAN] | 12.4 |
| O=C(O)c1cnc2ccccc2c1 | > 100 |
| CCC1NC(C(=O)OC)=Cc2c1n(C)c1ccccc21 (configuration not stated) | > 100 |
| CCC1NC(C(=O)OC)Cc2c1[nH]c1ccc(O)cc21 (stereo in doubt; 14a) | > 100 |
| O=Cc1cc2c3ccccc3nc-2c[nH]1 | 0.0623 |
| c1ccc2c(c1)[nH]c1cnccc12 [NORHARMANE] | 1.62 |
| COc1ccc2[nH]c3c(c2c1)C=CNC3 | > 500 |
| C1=Cc2c([nH]c3ccccc23)CN1 | > 100 |
| CN(C)CCc1c[nH]c2ccc(O)cc12 [BUFOTENINE] | > 100 |
| COC(=O)C1Cc2c([nH]c3ccccc23)C(CO)N1 (stereo in doubt; 18) | 0.51 |
| O=C(O)C1Cc2ccccc2CN1 (configuration not stated) | > 100 |
| CC(=O)c1ccccn1 | > 100 |
| COc1cc2c(cc1OC)CNCC2 | > 100 |

| Structure (SMILES) | Ki [µM] |
| --- | --- |
| CCOC(=O)c1cc2c(cn1)[nH]c1ccccc12 | 0.0011 |
| COC(=O)C1Cc2c([nH]c3ccccc23)C(c2ccccc2)N1 (stereo in doubt; 49) | 54 |
| Oc1ccc2[nH]c3c(c2c1)C=CNC3 | > 100 |
| CN1C=Cc2c([nH]c3ccccc23)C1 | > 100 |
| COC(=O)C1Cc2c([nH]c3ccccc23)C(CO)N1 (stereo in doubt; 17) | 5 |
| CCC1NC(C(=O)OC)Cc2c1[nH]c1ccc(O)cc21 (stereo in doubt; 14a+14b) | 39 |
| OCc1cc2c3ccccc3nc-2c[nH]1 | 1.47 |
| COC(=O)c1cc2c(cn1)[nH]c1ccc(O)cc12 | 0.00266 |
| COC(=O)C1Cc2c([nH]c3ccc(O)cc23)CN1 (configuration not stated) | 0.573 |
| CCCOC(=O)c1cc2c(cn1)[nH]c1ccccc12 | 0.001 |
| COC(=O)c1cc2c([nH]c3ccccc32)c(-c2ccccc2)n1 | 3.89 |
| O=Cc1cnc2ccccc2c1 | > 100 |
| CN(C)CCc1c[nH]c2ccccc12 | > 100 |
| O=Cc1cccnc1 [NICOTINALDEHYDE] | > 100 |
| CC(O)c1cc2c3ccccc3nc-2c[nH]1 (configuration not stated) | 3.16 |
| COC(=O)C1Cc2c([nH]c3ccccc23)C(C)N1 (configuration not stated) | > 50 |
| COC(=O)c1cc2ccccc2cn1 | 13.2 |
| COC(=O)C1Cc2c([nH]c3ccccc23)C(c2ccccc2)N1 (stereo in doubt; 60) | 174 |
| COC(=O)C1=Cc2c([nH]c3ccccc23)C(c2cccnc2)N1 (configuration not stated) | 6.25 |
| O=Cc1ccccn1 [2-PYRIDINECARBOXALDEHYDE] | > 100 |
| c1ccc2cnccc2c1 [ISOQUINOLINE] | > 100 |
| COC(=O)c1cnc2ccccc2c1 | > 100 |
| CCc1nc(C(=O)OC)cc2c1[nH]c1ccccc12 | 7.54 |

Molecular target: T1, GABA-A receptor; anion channel (Rattus norvegicus)

| Structure (SMILES) | Hill coefficient |
| --- | --- |
| CCOC(=O)c1cc2c(cn1)[nH]c1ccccc12 | 0.74 |
